Test results as given in paper PMC4084610 (Advances in pharmacology (San Diego, Calif.), 2014).
Entries after “also recorded” stand apart in the source; their conditions may differ. Where two headings read alike, the source gives them in different places.

Experiments:
rats = details: cited from earlier work
VMAT2 [1] = target: T1, VMAT2 (Rattus norvegicus, UniProt Q01827); format: binding; details: whole rat brain vesicles, mean±SEM; for Ki: read-out: [3H]DTBZ binding Ki, 5 nM [3H]DTBZ
VMAT2 [2] = target: T1, VMAT2; format: biochemical
VMAT2 [3] = target: T1, VMAT2; experiment: Kinetic analysis of inhibition of [3H]DA uptake at VMAT2; format: biochemical; details: for Vmax of [3H]DA uptake at VMAT2: analog at its Ki concentration, control 29.9±4.30; for Mechanism of VMAT2 inhibition: kinetic analysis of [3H]DA uptake
Method in brief: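 Rat synaptic vesicle suspension was added to assay buffer containing inhibitor or buffer (control), plus [3H]DA across 0.001–5.0 μM. Incubation ran 8 min and was stopped by filtration, then filter-retained radioactivity was counted. Nonspecific uptake was defined with Ro4-1284 (10 μM).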

DAT [4] = target: T2, DAT (Rattus norvegicus, UniProt P23977); experiment: Inhibition of [3H]DA uptake at DAT in synaptosomal preparations; format: biochemical; details: read-out: DAT Ki value ([3H]DA uptake); synaptosomes
Method in brief: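 Synaptosomes are preincubated with test compound (1 nM–100 μM) for 5 min at 34 °C, then placed on ice. [3H]DA is added from a 0.1 μM solution, followed by a further 10 min at 34 °C. Nonspecific uptake is defined with 10 μM nomifensine.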

[5] = tested on: METH-evoked DA release from striatal slices; experiment: Inhibition of METH-evoked DA release from superfused striatal slices; format: cell-based, rat; details: for Imax for inhibition of METH-evoked DA release / IC50: METH 5 μM, total DA overflow, striatal slices; for Effect of analog alone on fractional DA release: analog alone in superfusion buffer, 0.3–30 μM; for IC50: read-out: IC50 for inhibition of METH-evoked DA release
Method in brief: (§1)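 Rat coronal striatal slices are preincubated 60 min at 34 °C in Krebs buffer, then superfused at 1 ml/min for 60 min. Two 5-min basal samples are collected into 0.1 M perchloric acid. Test compound (one concentration per slice, 0.3–30 μM) runs 30 min, then with 5 μM METH for 15 min, then alone for 20 min. Buffer-control and METH-control slices are included. Superfusate is ascorbate-oxidase treated and analysed by HPLC-electrochemical detection.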

[6] = tested on: fractional DOPAC release from rat striatal slice preparations; experiment: Fractional DOPAC release from superfused striatal slices; format: cell-based; details: 30 min superfusion before METH, 0.3–30 μM
Method in brief: as §1

Water solubility = format: physicochemical
METH addicts = details: ref NCT00439504; cited from earlier work
DAT [7] = target: T2, DAT; details: ref Miller et al., 2004; cited from earlier work
SERT = details: ref Miller et al., 2004; cited from earlier work
[8] = tested on: METH-evoked DA release from striatal slices; details: ref Horton, Siripurapu, Norrholm, et al., 2011; cited from earlier work
[9] = rat striatal vesicles, mean±SEM
[10] = read-out: VMAT2 [3H]DA uptake Ki, rat striatal vesicles, 0.1 μM [3H]DA, mean±SEM

T1 sequence (Q01827 whole entry): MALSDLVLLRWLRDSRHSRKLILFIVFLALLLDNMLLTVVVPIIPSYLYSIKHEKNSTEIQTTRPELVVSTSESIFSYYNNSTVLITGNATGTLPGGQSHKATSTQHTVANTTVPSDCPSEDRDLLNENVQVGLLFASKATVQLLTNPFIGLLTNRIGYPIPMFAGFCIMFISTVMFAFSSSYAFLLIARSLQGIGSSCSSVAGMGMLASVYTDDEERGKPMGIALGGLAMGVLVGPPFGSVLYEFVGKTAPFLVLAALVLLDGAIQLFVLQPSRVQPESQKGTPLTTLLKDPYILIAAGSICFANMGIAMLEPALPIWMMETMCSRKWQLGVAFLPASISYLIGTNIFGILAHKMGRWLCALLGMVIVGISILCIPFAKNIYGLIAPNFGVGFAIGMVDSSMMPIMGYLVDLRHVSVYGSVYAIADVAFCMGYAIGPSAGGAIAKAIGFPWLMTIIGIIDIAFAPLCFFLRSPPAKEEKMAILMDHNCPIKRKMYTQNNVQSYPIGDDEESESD
T2 sequence (P23977 whole entry): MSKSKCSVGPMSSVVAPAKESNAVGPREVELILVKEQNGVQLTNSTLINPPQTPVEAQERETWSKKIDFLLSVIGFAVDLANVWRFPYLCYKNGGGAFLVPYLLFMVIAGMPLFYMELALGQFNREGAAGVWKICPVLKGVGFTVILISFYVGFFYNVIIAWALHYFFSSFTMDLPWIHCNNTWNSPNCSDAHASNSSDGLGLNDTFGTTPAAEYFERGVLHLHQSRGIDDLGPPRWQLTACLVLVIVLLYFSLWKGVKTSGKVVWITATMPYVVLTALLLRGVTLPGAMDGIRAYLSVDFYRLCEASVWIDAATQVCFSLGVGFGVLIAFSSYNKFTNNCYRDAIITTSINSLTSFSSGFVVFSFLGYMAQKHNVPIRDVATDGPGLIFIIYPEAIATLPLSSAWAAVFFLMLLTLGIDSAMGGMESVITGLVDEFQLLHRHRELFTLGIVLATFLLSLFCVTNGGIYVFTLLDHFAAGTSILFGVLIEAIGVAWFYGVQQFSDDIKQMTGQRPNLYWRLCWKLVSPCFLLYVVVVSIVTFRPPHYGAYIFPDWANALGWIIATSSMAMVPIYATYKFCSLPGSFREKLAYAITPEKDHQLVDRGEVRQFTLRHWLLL

For `COc1ccc(CC[C@H]2CCC[C@@H](CCc3ccc(OC)cc3)N2C[C@@H](O)CO)cc1` (relative stereo) [GZ-793A, (R)-3-[2,6-cis-di(4-methoxyphenethyl)piperidin-1-yl]propane-1,2-diol], the “Effect on cue- and METH-induced reinstatement of METH-seeking” value (rats; rats, 15 mg/kg, ref Alvers et al., 2012) is listed as “decrease reinstatement”.

In the case of `Cl.c1ccc(CC[C@@H]2CC[C@H](CCc3ccccc3)N2)cc1` [AV-1-228, cis-2,5-di-(2-phenethyl)-pyrrolidine hydrochloride], the Ki (VMAT2 [1]) is reported as 2660 ± 370 nM, the “[3H]DTBZ binding Imax” value (VMAT2 [1]) is reported as 100% and the “VMAT2 [3H]DA uptake Imax” value (VMAT2 [2]; [9]) is reported as 100%. The Ki (VMAT2 [2]; [10]) was 28 ± 1 nM.

With `c1ccc(C[C@H]2CC[C@@H](Cc3ccccc3)N2)cc1` [AV-2-192, cis-2,5-di(2-benzyl)-pyrrolidine] the Ki (VMAT2 [1]) was 1640 ± 120 nM, the “[3H]DTBZ binding Imax” value (VMAT2 [1]) was 100% and the “VMAT2 [3H]DA uptake Imax” value (VMAT2 [2]; [9]) was 100%. The Ki (VMAT2 [2]; read-out: Ki at the DA uptake site on VMAT2) was less than 10 nM, the Ki (VMAT2 [2]; [10]) was 9.3 ± 0.75 nM and the “Vmax of [3H]DA uptake at VMAT2” value (VMAT2 [3]) was 29.6 ± 7.28 pmol/min/mg. The “Mechanism of VMAT2 inhibition” value (VMAT2 [3]) was “competitively inhibit; also recorded: Competitive”, the Ki (DAT [4]) was 2630 nM and the “Imax for inhibition of METH-evoked DA release” value [5] was 55%. For the same compound, the “Effect of analog alone on fractional DA release” value [5] was “did not alter fractional DA release”, the IC50 [5] was 5200 nM and the “Lowest concentration to increase extracellular DOPAC” value [6] was 3 µM.

In the case of `CN1[C@@H](Cc2ccccc2)CC[C@H]1Cc1ccccc1` [AV-2-197, 1-methyl-cis-2,5-di(2-benzyl)-pyrrolidine], the Ki (VMAT2 [1]) is reported as 2460 ± 420 nM, the “[3H]DTBZ binding Imax” value (VMAT2 [1]) is reported as 96±1% and the “Increased affinity for the DA uptake site on VMAT2 compared with AV-1-229A” value (VMAT2 [2]) is reported as 14 orders-of-magnitude. For the same compound, the “VMAT2 [3H]DA uptake Imax” value (VMAT2 [2]; [9]) was 100%, the Ki (VMAT2 [2]; [10]) was 19 ± 0.91 nM and the “Vmax of [3H]DA uptake at VMAT2” value (VMAT2 [3]) was 22.0 ± 4.36 pmol/min/mg. The “Mechanism of VMAT2 inhibition” value (VMAT2 [3]) was “competitively inhibit; also recorded: Competitive”, the Ki (DAT [4]) was 5400 nM and the “Imax for inhibition of METH-evoked DA release” value [5] was 63%. For the same compound, the “Effect of analog alone on fractional DA release” value [5] was “did not alter fractional DA release”, the IC50 [5] was 4200 nM and the “Lowest concentration to increase extracellular DOPAC” value [6] was 10 µM.

In the case of `CN1[C@@H](CCc2ccccc2)CCC[C@H]1CCc1ccccc1` [Lobelane, N-methyl-2,6-bis(cis-phenylethyl)piperidine, reference compound], the “Water solubility (in words)” value (Water solubility) is reported as “decreased water solubility”.

In the case of `CN1[C@@H](CC(=O)c2ccccc2)CCC[C@H]1C[C@H](O)c1ccccc1` [Lobeline, reference compound], the “Effect on locomotor activity in response to METH” value (rats; adult male rats, 3 mg/kg 10 min prior to METH 1 mg/kg, 10 consecutive days, ref Miller, Green, et al. (2000)) is listed as “significantly reduced locomotor activity” and the “Safety in phase 1b clinical trials” value (METH addicts) is listed as “safe”.

In the case of `CN1C(/C=C\c2ccccc2)CCCC1/C=C\c1ccccc1` (stereo not drawn) [MTD, N-methyl-2,6-bis(cis-phenylethenyl) piperidine], the “Water solubility (in words)” value (Water solubility) is given as “limited solubility”, the “Fold higher affinity for DAT compared with lobeline” value (DAT [7]) is given as 100 fold and the “Fold lower affinity for SERT compared with lobeline” value (SERT) is given as 6.5 fold.

For `CN1C/C(=C\c2ccc(Cl)cc2Cl)C/C(=C/c2ccc(Cl)cc2Cl)C1` [UKMH-106, (3Z,5Z)-3,5-bis(2,4-dichlorobenzylidene)-1-methylpiperidine], the “Water solubility (in words)” value (Water solubility) is given as “improved water solubility” and the “Inhibition of METH-evoked DA release (in words)” value [8] is given as “inhibited”.
